Screens as filed in PubChem BioAssay.
A selection: hits, their analogues and other compounds. The true share with any hit is near 3%.
SENP6 inh: blocks the human protease SENP6; Q9GZR1; Recombinant SENP6 catalytic domain, aminoluciferin luminescence; inhibition, % at 10 µM; 330,000 tested, 1.8% active; AID 2599;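 active = inhibition above about 50% at the single tested dose, limit read from the data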;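 note: plate controls were DMSO wells with enzyme for no effect and DMSO wells lacking enzyme for full effect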
SENP8 block-1: SENP8 protease inhibition; inhibition, % at 10 µM; 330,000 tested, 1.2% active; Q96LD8; AID 2540; purified SENP8, Z-RLRGG-aminoluciferin cleavage, luminescence; in the data active = inhibition above about 50%
Target sequence (Q96LD8 whole entry, looked up): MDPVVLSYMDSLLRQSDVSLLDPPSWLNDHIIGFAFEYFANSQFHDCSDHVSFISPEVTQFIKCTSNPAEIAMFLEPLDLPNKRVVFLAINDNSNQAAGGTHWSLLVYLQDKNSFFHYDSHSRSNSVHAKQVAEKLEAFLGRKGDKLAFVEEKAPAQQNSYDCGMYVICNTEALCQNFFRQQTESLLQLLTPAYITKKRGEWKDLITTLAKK
UBC13 polyUb: blocks human UBC13 polyubiquitin chain formation; P61088; TR-FRET; inhibition, % at 20 µM; 330,000 tested, 0.47% active; AID 485273; in the data active = inhibition above about 45%, passing the limit was not always enough
SENP8 block-2: blocks human SENP8 cleavage of Nedd8 substrate. 360,000 tested, 0.64% active. Q96LD8. inhibition, % at 20 µM. AID 602440. recombinant SENP8, Nedd8 substrate fluorescence; in the data active = inhibition mostly above about 40%, no sharp cut-off; inactive = mostly below about 27%
SENP7 block: SENP7 protease inhibition | Q9BQF6 | recombinant SENP7, Z-RLRGG-aminoluciferin luminescence, 40 min | inhibition, % at 5 µM | 330,000 tested, 1.5% active;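 active = inhibition above about 50% at the single test dose, limit read from the data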;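 note: plate controls were DMSO with enzyme for no effect and no enzyme buffer wells for full effect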
Apaf-1 inh: blocks human Apaf-1 apoptosome activity; reconstituted apoptosome caspase-3 activity, DEVD-Rh110 fluorescence; 330,000 tested, 0.71% active; O14727; AID 489030; inhibition, % at 20 µM; active = inhibition of at least 40% at 20 µM;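 note: plate controls were DMSO wells for no effect and DEVD-CHO caspase inhibitor wells for full effect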
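Medium: Hepes buffer, pH 7.5 / System: biochemical Apaf-1 apoptosome reconstitution / Measured by: Rh110 fluorescence, excitation 480 nm, emission 540 nm / Times: compound with Apaf-1, dATP, procaspase-3 30 min, then 50 min reaction, room temperature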
SENP8 confirm: human SENP8 inhibition, confirmed; 6,200 tested, 40% active; AID 488912; inhibition, % at 12.5 µM; shares compounds with SENP7 block; Recombinant SENP8, Z-RLRGG-aminoluciferin luminescence, 60 min;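 active = mean inhibition across replicates above about 50%, limit read from the data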
SENP6 confirm: confirmation of human SENP6 protease inhibitors; shares compounds with SENP7 block; inhibition, % at 12.5 µM; recombinant SENP6, Z-RLRGG-aminoluciferin luminescence; 6,200 tested, 58% active
SENP7 conf: human SENP7 inhibition, confirmed | shares compounds with SENP7 block | recombinant SENP7, Z-RLRGG-aminoluciferin luminescence, 40 min | inhibition, % at 12.5 µM | 6,200 tested, 69% active | AID 488917
Casp3 SENP sel: selectivity test for SENP inhibitors: human caspase-3 inhibition; shares compounds with SENP7 block; purified caspase-3, Z-DEVD-aminoluciferin luminescence, 60 min; inhibition, % at 12.5 µM; 6,200 tested, 60% active; AID 488918;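 active = mean inhibition above about 50%, limit read from the data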;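 note: plate controls were enzyme with DMSO for no effect and wells without caspase-3 for full effect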
Target sequence (P42574 28-227 limits assumed): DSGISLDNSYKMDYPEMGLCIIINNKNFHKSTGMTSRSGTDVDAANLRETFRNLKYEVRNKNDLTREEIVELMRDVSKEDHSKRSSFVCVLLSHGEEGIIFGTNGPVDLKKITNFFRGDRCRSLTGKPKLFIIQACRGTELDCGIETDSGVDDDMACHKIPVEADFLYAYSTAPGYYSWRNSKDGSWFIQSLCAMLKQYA
SENP luc ctr: counter-screen for SENP inhibitors: luminescence interference; shares compounds with SENP7 block; 6,200 tested, 39% active; Pre-incubated SENP8/Z-RLRGG-aminoluciferin, luciferase luminescence interference; inhibition, % at 12.5 µM;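 active = mean inhibition above about 50% when retested at one dose, limit read from the data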;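 note: plate controls were DMSO wells with completed reaction for no effect and substrate without enzyme for full effect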
* = called active by the depositor; x = not tested or not shown.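 Rule for the calls, unless noted: active = mean inhibition above about 50% in the one-dose retest (limit read from the data); inactive = the rest.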

SMILES	SENP6 inh	SENP8 block-1	UBC13 polyUb	SENP8 block-2	SENP7 block	Apaf-1 inh	SENP8 confirm	SENP6 confirm	SENP7 conf	Casp3 SENP sel	SENP luc ctr
N/C(=N\OC(=O)c1ccc(Cl)cc1)c1[nH]ncc1Br	99.9*	96.4*	2.4	-5.5	99.9*	-21.6	97.9*	98.3*	101.2*	97.5*	97.6*
Cc1ccnc(NC(=O)Nc2cccc(F)c2)n1	28.3	44.3	3.3	9.1	67.3*	2.9	30.4	30.9	57.2*	61.2*	12.0
CC(C)(C)c1ccc(C(=O)c2c[nH]c(C(=O)O)c2)cc1	84.7*	77.6*	0.4	5.3	75.4*	7.1	34.1	76.4*	95.0*	21.2	83.8*
Cc1ccc(CNc2ccc3c(c2)OCO3)cc1	x	x	x	-108.2	x	x	x	x	x	x	x
CN(C)c1ccc(/C=C/C(=O)c2ccc3c(c2)OCO3)cc1	90.6*	88.5*	-34.2	-381.4	88.1*	10.0	95.1*	94.4*	100.6*	83.3*	66.1*
N#Cc1ccc(CSc2ccccn2)c(Cl)c1	-30.5	-4.5	4.5	7.5	1.0	3.3	x	x	x	x	x
CCCC(=O)Nc1ccc(C#Cc2ccccc2)cc1	45.1	6.3	-2.0	10.9	51.4*	10.5	2.1	12.9	18.8	12.7	1.9
CCCN1CCN(CCCNC(=O)c2cc3c(s2)-c2ccccc2OC3)CC1	-23.9	-3.3	30.6	-326.6	12.6	4.7	x	x	x	x	x
Cc1cccc(NC(=O)c2onc3c2CCCC3)c1C	49.1	24.1	8.5	10.6	25.1	1.1	x	x	x	x	x
O=C(N=Nc1c(O)[nH]c2ccccc12)c1cccs1	81.9*	66.5*	-21.6	15.4	82.1*	7.7	51.9*	80.3*	93.0*	81.9*	20.1
Cc1ccc(C2=NN(S(C)(=O)=O)C(c3cccs3)C2)cc1 (centres undefined)	73.7*	53.6*	2.8	21.8	51.6*	7.0	68.1*	64.5*	86.8*	75.4*	66.7*
CCOc1ccc(NC(=O)c2cc3ccccc3cc2OC)cc1	11.5	13.4	9.5	-7.1	1.3	13.0	x	x	x	x	x
COc1ccc(NC(=O)C(c2ccc(C#N)cc2)n2c(=O)c(-c3cc4ccccc4[nH]3)nc3ccccc32)cc1 (centres undefined)	x	x	x	-416.3	x	x	x	x	x	x	x
O=C(NCc1ccc(F)cc1)c1cc(C2CCCN(C(=O)C3CCCCC3)C2)on1 (centres undefined)	x	x	x	16.6	x	x	x	x	x	x	x
COc1ccc(-c2nc(-c3ccc(C(=O)O)cc3)no2)cc1	97.8*	97.3*	-3.0	11.5	94.9*	-5.6	98.2*	98.4*	101.7*	86.1*	97.4*
Cc1cccc(NC(=O)Nc2ccc3c(c2)CCC3)c1	34.3	-10.7	1.7	3.5	62.4*	5.0	3.0	-4.9	-1.2	17.7	-11.5
Cc1ccsc1C(=O)OCc1csc(-c2ccccc2)n1	96.2*	95.7*	5.5	11.8	98.6*	3.6	95.5*	91.8*	47.2	94.3*	87.8*
O=C(NCc1ccccc1)c1cc2ccc(O)cc2oc1=O	95.4*	96.5*	13.4	-488.7	95.8*	1.8	97.7*	98.4*	101.6*	97.6*	97.1*
CC(=O)/C(=N/Nc1ccc(Br)cc1)N1CCCc2ccccc21	-9.2	3.0	0.6	33.4	5.2	-4.1	x	x	x	x	x
Cc1ccc(O)c(NC(=O)c2noc3c2CCCCC3)c1	-42.6	76.1*	0.0	-3.8	79.7*	11.1	30.0	24.4	45.5	21.0	41.4
O=C(O)c1cccc(-n2cc(-c3cccc(C(F)(F)F)c3)cn2)c1	85.3*	78.1*	-3.3	21.6	59.2*	4.8	-5.9	86.9*	96.9*	11.4	90.9*
